In ChEMBL document CHEMBL2380272, “Biological evaluation of bisbenzaldehydes against four Mycobacterium species” (Eur J Med Chem, 2013):
≈ marks a conversion by molar mass, not a printed value.

Columns and labels:
[1] = tested on: Mycobacterium tuberculosis; assay: Antimycobacterial activity against Mycobacterium tuberculosis H37Rv ATCC 27294 assessed as growth inhibition at 0.1 uM after 6 days by luciferase reporter gene assay relative to control; format: functional; conditions: H37Rv ATCC 27294, 144 h, read-out: GI
In short: (§1)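 Luminescent M. tb H37Rv (hsp60-driven luciferase) in 7H9 + 10% FCS was seeded at 50 000 RLU/mL. Compounds were tested at 10, 1 and 0.1 µM from 10 mM DMSO stocks. After 6 days, luminescence was read with 1% n-decanal. Growth inhibition (%) was expressed against untreated culture, with triplicates.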

[2] = tested on: Mycobacterium tuberculosis; assay: Antimycobacterial activity against Mycobacterium tuberculosis H37Rv ATCC 27294 assessed as growth inhibition at 1 uM after 6 days by luciferase reporter gene assay relative to control; format: functional; conditions: H37Rv ATCC 27294, 144 h, read-out: GI; in short: as §1
[3] = tested on: Mycobacterium tuberculosis; assay: Antimycobacterial activity against Mycobacterium tuberculosis H37Rv ATCC 27294 assessed as growth inhibition at 10 uM after 6 days by luciferase reporter gene assay relative to control; format: functional; conditions: H37Rv ATCC 27294, 144 h, read-out: GI; in short: as §1
[4] = tested on: Salmonella typhimurium; assay: Genotoxicity in recombinant Salmonella typhimurium TA104 expressing Vibrio fisheri luxabcd genes under transcriptional control of recN2-4 promoter assessed as concentration required to cause DNA damage measured every 5 mins for 4 hrs by vitotox assay in presence of S9 fraction; format: toxicity, organism-based; conditions: salmonella enterica subsp. enterica serovar typhimurium, s9, 4 h
In short: (§2)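 VITOTOX genox strain TA104 recN2-4 (recN promoter driving lux). Grown 16 h at 36 °C in poor LB, diluted 125-fold and shaken 1 h, then diluted 10-fold; rat aroclor S9 added for +S9 runs. Incubated at 30 °C with light read every 5 min for 4 h. Signal/noise = exposed over unexposed light. Highest concentration tested 10 µM.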

[5] = Toxicity in recombinant Salmonella typhimurium TA104 expressing luxabcd genes under transcriptional control of constitutive pr1 promoter assessed as concentration required to reduce cell viability measured every 5 mins for 4 hrs by vitotox assay in presence of S9 fraction; format: organism-based; conditions: salmonella enterica subsp. enterica serovar typhimurium; read-out: Activity
In short: (§3)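 Cytox strain TA104 pr1 (constitutive promoter driving lux), run alongside the genox strain. Grown in poor LB at 36 °C for 16 h, diluted 125-fold and shaken 1 h, then diluted 10-fold, with or without aroclor-rat S9. Luminescence read at 30 °C every 5 min over 4 h; a drop in light signal indicates reduced viability. Top concentration 10 µM.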

[6] = tested on: Salmonella typhimurium; assay: Toxicity in recombinant Salmonella typhimurium TA104 expressing luxabcd genes under transcriptional control of constitutive pr1 promoter assessed as concentration required to reduce cell viability measured every 5 mins for 4 hrs by vitotox assay in absence of S9 fraction; format: organism-based; conditions: salmonella enterica subsp. enterica serovar typhimurium; in short: as §3
[7] = tested on: Salmonella typhimurium; assay: Genotoxicity in recombinant Salmonella typhimurium TA104 expressing Vibrio fisheri luxabcd genes under transcriptional control of recN2-4 promoter assessed as concentration required to cause DNA damage measured every 5 mins for 4 hrs by vitotox assay in absence of S9 fraction; format: toxicity, organism-based; conditions: salmonella enterica subsp. enterica serovar typhimurium; in short: as §2
[8] = Cytotoxicity against human HepG2/C3A cells assessed as cell viability at 180 uM after 24 hrs by neutral red uptake assay relative to control; format: cell-based; conditions: read-out: Activity
In short: (§4)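 C3A cells grown in DMEM + 10% FCS, 40 000 cells/well, recovered overnight at 37 °C, 5% CO2. Exposed 24 h to serial dilutions in DMEM + 10% FCS from 18 mM DMSO stocks, DMSO limited to 1%. Neutral red added for 3 h, cells washed, dye extracted with ethanol/acetic acid (50%/1%), OD read at 540 nm with 620 nm reference. Viability expressed as % of untreated cells.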

[9] = Cytotoxicity against human HepG2/C3A cells assessed as cell viability at 120 uM after 24 hrs by neutral red uptake assay relative to control; format: cell-based; conditions: read-out: Activity; in short: as §4
[10] = Cytotoxicity against human HepG2/C3A cells assessed as cell viability at 60 uM after 24 hrs by neutral red uptake assay relative to control; format: cell-based; conditions: read-out: Activity; in short: as §4
[11] = tested on: Mycobacterium tuberculosis; assay: Antimycobacterial activity against Mycobacterium tuberculosis H37Rv infected in mouse J774.A1 cells at 1 MOI assessed as intracellular bacterial growth inhibition at 0.1 uM after 1 hr by luciferase reporter gene assay relative to control; format: functional; conditions: J774.A1, 1 h, read-out: GI
[12] = tested on: Mycobacterium tuberculosis; assay: Antimycobacterial activity against Mycobacterium tuberculosis H37Rv infected in mouse J774.A1 cells at 1 MOI assessed as intracellular bacterial growth inhibition at 1 uM after 1 hr by luciferase reporter gene assay relative to control; format: functional; conditions: J774.A1, 1 h, read-out: GI
[13] = tested on: Mycobacterium tuberculosis; assay: Antimycobacterial activity against Mycobacterium tuberculosis H37Rv infected in mouse J774.A1 cells at 1 MOI assessed as intracellular bacterial growth inhibition at 10 uM after 1 hr by luciferase reporter gene assay relative to control; format: functional; conditions: J774.A1, 1 h, read-out: GI
[14] = Selectivity index, ratio of NI50 for human HepG2/C3A cells to MIC50 for Mycobacterium tuberculosis H37Rv ATCC 27294; format: functional
[15] = tested on: Mycobacterium ulcerans; assay: Antimycobacterial activity against Mycobacterium ulcerans 1615 assessed as growth inhibition after 6 days by luciferase reporter gene assay; format: functional; conditions: Mycobacterium ulcerans, 1615, 144 h
In short: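 M. ulcerans 1615 carrying pSMT1 luciferase reporter plasmid, stock grown as surface pellicle on Sauton medium, cultured at 32 °C. Serial compound dilutions in 7H9 + 10% FCS from 10 mM DMSO stocks, tested in triplicate. Filtered bacteria added at 50 000 RLU/mL. After 6 days, wells collected and washed with PBS, 1% n-decanal in ethanol added, light read over 10 s. MIC50 = concentration giving 50% inhibition versus untreated.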

[16] = tested on: Mycobacterium avium subsp. paratuberculosis; assay: Antimycobacterial activity against Mycobacterium avium subsp. paratuberculosis ATCC 19698 assessed as growth inhibition after 6 days by luciferase reporter gene assay; format: functional; conditions: ATCC 19698, 144 h
In short: (§5)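 Mycobacteria carrying the pSMT1 luciferase reporter plasmid. Compounds came from 10 mM DMSO stocks and were serially diluted in 7H9 + 10% FCS. Thawed bacteria were filtered, recovered 1 h at 37 °C, then added at 50 000 RLU/mL. After 6 days of culture, light was read for 10 s after adding 1% n-decanal. Triplicates were run, and MIC50 was the concentration giving 50% growth inhibition.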

[17] = Antimycobacterial activity against Mycobacterium avium subsp. avium ATCC 15769 assessed as growth inhibition after 6 days by luciferase reporter gene assay; format: functional; conditions: ATCC 15769, 144 h; in short: as §5
[18] = tested on: Mycobacterium tuberculosis; assay: Antimycobacterial activity against Mycobacterium tuberculosis H37Rv ATCC 27294 assessed as growth inhibition after 6 days by luciferase reporter gene assay; format: functional; conditions: H37Rv ATCC 27294, 144 h; in short: as §5

SMILES	inhibition of growth at 0.1 µM [1] [%]	inhibition of growth at 1 µM [2] [%]	inhibition of growth at 10 µM [3] [%]	further results
O=C(O)c1ccc(OCCOc2ccc(C(=O)O)cc2)cc1	< 10	< 10	38	
O=C(O)c1ccc(OCCCCCCCCCCOc2ccc(C(=O)O)cc2)cc1	< 10	< 10	40	
O=Cc1ccc(OCCOCCOc2ccc(C=O)cc2)cc1	< 10	12	70	
O=Cc1ccc(OCOc2ccc(C=O)cc2)cc1	< 10	30	85	Activity [4]: > 10 µM; MCC at 4 h [5]: > 10 µM; Activity [6]: > 10 µM; Activity [7]: > 10 µM; viability at 24 h, 180 µM [8]: 78.6%; viability at 24 h, 120 µM [9]: 91.6%; viability at 24 h, 60 µM [10]: 96.8%; intracellular bacterial growth inhibition at 0.1 µM [11]: 1.6%; percent inhibition of intracellular bacterial growth at 1 µM [12]: 35.2%; intracellular bacterial growth inhibition at 10 µM [13]: 41.3%; Selectivity Index [14]: >60; MIC50 [15]: > 10 µM; MIC50 [16]: > 10 µM; MIC50 [17]: > 10 µM; MIC50 [18]: 3 µM (≈ 0.769 µg/mL)
O=[N+]([O-])c1ccc(OCCCCCCCCCCCCOc2ccc([N+](=O)[O-])cc2)cc1	< 10	< 10	91	
O=Cc1ccc(OCCCCOc2ccc(C=O)cc2)cc1	< 10	25	87	Activity [4]: > 10 µM; MCC at 4 h [5]: > 10 µM; Activity [6]: > 10 µM; Activity [7]: > 10 µM; viability at 24 h, 180 µM [8]: 55.7%; viability at 24 h, 120 µM [9]: 73.2%; viability at 24 h, 60 µM [10]: 86.1%; intracellular bacterial growth inhibition at 0.1 µM [11]: -0.9%; percent inhibition of intracellular bacterial growth at 1 µM [12]: 39%; intracellular bacterial growth inhibition at 10 µM [13]: 41.3%; Selectivity Index [14]: >56.1; MIC50 [15]: > 10 µM; MIC50 [16]: > 10 µM; MIC50 [17]: > 10 µM; MIC50 [18]: 3.21 µM (≈ 0.958 µg/mL)
O=C(O)c1ccc(OCCCCCCCOc2ccc(C(=O)O)cc2)cc1	< 10	14	38	
O=Cc1ccc(OCCCCCCCCCCCCCCOc2ccc(C=O)cc2)cc1	30	57	98	
O=C(O)c1ccc(OCCCCCCCCCCCCOc2ccc(C(=O)O)cc2)cc1	< 10	< 10	< 10	
O=Cc1ccc(OCC(O)COc2ccc(C=O)cc2)cc1	< 10	< 10	60	
O=C(O)c1ccc(OCCCOc2ccc(C(=O)O)cc2)cc1	< 10	< 10	< 10	
O=Cc1ccc(OCCCCCOc2ccc(C=O)cc2)cc1	< 10	39	95	Activity [4]: > 10 µM; MCC at 4 h [5]: > 10 µM; Activity [6]: > 10 µM; Activity [7]: > 10 µM; viability at 24 h, 180 µM [8]: 45.6%; viability at 24 h, 120 µM [9]: 72.6%; viability at 24 h, 60 µM [10]: 90.4%; intracellular bacterial growth inhibition at 0.1 µM [11]: 0.2%; percent inhibition of intracellular bacterial growth at 1 µM [12]: 38.1%; intracellular bacterial growth inhibition at 10 µM [13]: 46.8%; Selectivity Index [14]: >110.4; MIC50 [15]: > 10 µM; MIC50 [16]: 8.69 µM (≈ 2.71 µg/mL); MIC50 [17]: 7.32 µM (≈ 2.29 µg/mL); MIC50 [18]: 1.63 µM (≈ 0.509 µg/mL)
O=Cc1cccc(OCCCCCOc2cccc(C=O)c2)c1	< 10	< 10	97	
NNC(=O)c1ccncc1 [ISONIAZID]	98	100	100	intracellular bacterial growth inhibition at 0.1 µM [11]: 37%; percent inhibition of intracellular bacterial growth at 1 µM [12]: 82.3%; intracellular bacterial growth inhibition at 10 µM [13]: 97.7%; MIC50 [15]: 0.39 µM (≈ 0.0535 µg/mL); MIC50 [16]: < 0.1 µM; MIC50 [17]: < 0.1 µM; MIC50 [18]: < 0.1 µM
O=Cc1ccccc1OCCCCCOc1ccccc1C=O	< 10	15	39	
O=C(O)c1ccc(OCCCCCCCCCCCOc2ccc(C(=O)O)cc2)cc1	< 10	< 10	15	
O=C(O)c1ccc(OCCCCCOc2ccc(C(=O)O)cc2)cc1	< 10	30	27	
O=C(O)c1ccc(OCCCCCCCCCOc2ccc(C(=O)O)cc2)cc1	< 10	17	17	
O=C(O)c1ccc(OCCCCOc2ccc(C(=O)O)cc2)cc1	< 10	26	27	
O=C(O)c1ccc(OCOc2ccc(C(=O)O)cc2)cc1	< 10	< 10	40	
O=Cc1cccc(OCCCCCCCCCCCCOc2cccc(C=O)c2)c1	< 10	< 10	< 10	
CCCCCCCCCCCCOc1ccc(C=O)cc1	< 10	< 10	< 10	
O=C(O)c1ccc(OCCCCCCOc2ccc(C(=O)O)cc2)cc1	< 10	26	39	
O=C(O)c1ccc(OCCCCCCCCOc2ccc(C(=O)O)cc2)cc1	< 10	29	29	
c1ccc(OCCCCCCCCCCCCOc2ccccc2)cc1	< 10	< 10	< 10	
O=Cc1ccc(OCCCOc2ccc(C=O)cc2)cc1	< 10	35	84	Activity [4]: > 10 µM; MCC at 4 h [5]: > 10 µM; Activity [6]: > 10 µM; Activity [7]: > 10 µM; viability at 24 h, 180 µM [8]: 77.4%; viability at 24 h, 120 µM [9]: 94.8%; viability at 24 h, 60 µM [10]: 94.9%; intracellular bacterial growth inhibition at 0.1 µM [11]: -1.2%; percent inhibition of intracellular bacterial growth at 1 µM [12]: 29.9%; intracellular bacterial growth inhibition at 10 µM [13]: 42%; Selectivity Index [14]: >67.9; MIC50 [15]: > 10 µM; MIC50 [16]: > 10 µM; MIC50 [17]: > 10 µM; MIC50 [18]: 2.65 µM (≈ 0.753 µg/mL)
